What was measured:
[1] = Drug uptake in human DU145 cells at 100000 cpm preincubated for 2 hrs measured up to 8 hrs under normoxic condition by gamma counting analysis; format: ADME, cell-based; conditions: du-145, 8 h
[2] = Drug uptake in human PC3 cells at 100000 cpm preincubated for 2 hrs measured up to 8 hrs under hypoxic condition by gamma counting analysis; format: ADME, cell-based; conditions: pc-3, 8 h
[3] = Drug uptake in human PC3 cells at 100000 cpm preincubated for 2 hrs measured up to 8 hrs under normoxic condition by gamma counting analysis; format: ADME, cell-based; conditions: pc-3, 8 h
[4] = Drug uptake in human DU145 cells at 100000 cpm preincubated for 2 hrs measured up to 8 hrs under hypoxic condition by gamma counting analysis; format: ADME, cell-based; conditions: du-145, 8 h
[5] = 1-octanol/phosphate buffered saline distribution coefficient, log D of the compound at 400000 cpm at pH 7.4 by gamma counting method; format: physicochemical
DU-145 [6] = assay: Cytotoxicity against human DU145 cells incubated for 2 hrs under hypoxic condition measured after 72 hrs by Alamar blue assay; format: functional, cell-based
Outline: (§1)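 DU145 and PC-3 cells exposed 2 h under hypoxia (N2) or normoxia (air). IC50 determined. Mean ± SEM of two or more independent experiments, each in quintuplicate.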

DU-145 [7] = assay: Cytotoxicity against human DU145 cells incubated for 2 hrs under normoxic condition measured after 72 hrs by Alamar blue assay; format: functional, cell-based; outline: as §1
PC-3 [8] = assay: Cytotoxicity against human PC3 cells incubated for 2 hrs under hypoxic condition measured after 72 hrs by Alamar blue assay; format: functional, cell-based; outline: as §1
PC-3 [9] = assay: Selectivity index, ratio of IC50 for human PC3 cells under normoxic condition to IC50 for human PC3 cells under hypoxic condition; format: functional
Outline: (§2)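 Hypoxia cytotoxicity ratio = IC50(air)/IC50(N2), from IC50 values after 2 h exposure of DU145 or PC-3 cells. Based on two or more independent experiments in quintuplicate.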

DU-145 [10] = assay: Selectivity index, ratio of IC50 for human DU145 cells under normoxic condition to IC50 for human DU145 cells under hypoxic condition; format: functional; outline: as §2
PC-3 [11] = assay: Cytotoxicity against human PC3 cells incubated for 2 hrs under normoxic condition measured after 72 hrs by Alamar blue assay; format: functional, cell-based; outline: as §1

Structure (SMILES)	Drug uptake [1]	Drug uptake [2]	Drug uptake [3]	Drug uptake [4]	logD [5]	IC50 (DU-145 [6])	IC50 (DU-145 [7])	IC50 (PC-3 [8])	Ratio IC50 (PC-3 [9])	Ratio IC50 (DU-145 [10])	IC50 (PC-3 [11])
Cn1c(COP(=O)(N(CCBr)Cc2cn(Cc3ccccc3)nn2)N(CCBr)Cc2nnn(Cc3ccccc3)c2[125I])cnc1[N+](=O)[O-] (stereo unspecified)	2%	4%	2%	4%	0.55						
Cn1c(COP(=O)(NCCBr)NCCBr)cnc1[N+](=O)[O-] [EVOFOSFAMIDE]						4.14 µM	842 µM	6.49 µM	106	203	687 µM

— ChEMBL document CHEMBL4130594 (ACS Med Chem Lett, 2017)
